Measurements of several laboratories.
Target: Receptor tyrosine-protein kinase erbB-4 (ERBB4, Homo sapiens, UniProt Q15303)

O=C(c1ccc(Nc2ncc(Cl)c(-c3ccc(Cl)s3)n2)cc1)N1CCC(N2CCCC2)CC1  remaining binding (binding, competition with immobilised ligand; 1 µM): 100%
N[C@@H]1CCN(c2nccc(-c3cnn4ncccc34)n2)C1  remaining binding (binding; 1 µM): 100%
O=C(NCCCN1CCOCC1)c1ccc(Nc2ncc(Cl)c(-c3ccc(Cl)s3)n2)cc1  remaining binding (binding, competition with immobilised ligand; 1 µM): 100%
CN(C)C(=O)Cn1cc(-c2nc(C3(c4ccc(-c5cnc(N)nc5)cc4)CC3)no2)cn1  remaining binding (cell-free assay, competition with immobilised ligand; 1 µM): 100%
COc1ncc2cc3ccccc3nc2c1C#N  remaining binding (cell-free assay, competition with immobilised ligand; 5 µM): 96%
CN(c1nccc(-c2cnn3ncccc23)n1)C1CC1  remaining binding (binding; 1 µM): 100%
CC(C)(C)c1ccc(-c2nc(CBr)nn2-c2cccc(O)c2)cc1  remaining binding (cell-free assay, competition with immobilised ligand; 10 µM): 88%
COc1ccc2c(O[C@@H]3C[C@H]4C(=O)N[C@]5(C(=O)O)CC5/C=C\CCCCC[C@H](NC(=O)OC5CCCC5)C(=O)N4C3)cc(-c3csc(NC(=O)C(C)C)n3)nc2c1C (stereo partly shown)  remaining binding (cell-free assay, competition with immobilised ligand; 1 µM): 100%
CN(C)c1nccc(-c2cnc3ncccn23)n1  remaining binding (binding; 1 µM): 89%
O=C(c1ccc(Nc2nccc(-c3cc4ccccc4s3)n2)cc1)N1CCC(N2CCCC2)CC1  remaining binding (binding, competition with immobilised ligand; 1 µM): 93%
C[C@@H]1CCN(c2nccc(-c3cnn4ncccc34)n2)C1  remaining binding (binding; 1 µM): 79%
Cc1noc([C@H]2C[C@@H](c3ccc(C(F)(F)F)cc3)CN(C(=O)N3CCS(=O)(=O)C3)C2)n1  remaining binding (cell-free assay, competition with immobilised ligand; 1 µM): 100%
c1cncc(-c2cccc(Nc3nccc(NC4CCCCC4)n3)c2)c1  remaining binding (binding, competition with immobilised ligand; 10 µM): 85%
c1cnn2ncc(-c3ccnc(N4CCC45COC5)n3)c2c1  remaining binding (binding; 1 µM): 76%
CCC(=N\O)/C(C)=C/c1ccc(F)cc1  remaining binding (cell-free assay, competition with immobilised ligand; 1 µM): 66%
Cc1cnn2ncc(-c3ccnc(N(C)C)n3)c2c1  remaining binding (binding; 1 µM): 65%
COc1ccc2c(c1)O[C@@H](c1ccc(OC)c(OC)c1)C[C@H]2NC(=O)C1(c2ccc3c(c2)OC(F)(F)O3)CC1  remaining binding (cell-free assay, competition with immobilised ligand; 1 µM): 90%
O=C(Nc1c[nH]nc1C(=O)NC1CCNCC1)c1cc(F)cc(F)c1  remaining binding (binding, competition with immobilised ligand; 1 µM): 100%
COc1cccc(CNC(=O)c2nc3scc(COCc4ccc(C(=O)O)cc4)c3c(=O)[nH]2)c1  remaining binding (cell-free assay, competition with immobilised ligand; 1 µM): 86.1%
COc1cnc(Nc2cccc(S(N)(=O)=O)c2)nc1N1CCN(c2ccccc2)C(=O)C1  remaining binding (binding, competition with immobilised ligand; 1 µM): 100%
O=C(N[C@H]1CCCCC/C=C\C2C[C@@]2(C(=O)O)NC(=O)[C@@H]2C[C@@H](Oc3ccncc3)CN2C1=O)OC1CCCC1 (stereo partly shown)  remaining binding (binding, competition with immobilised ligand; 1 µM): 100%
COc1cnc(Nc2cccc(S(N)(=O)=O)c2)nc1N1CCN(c2ccccc2)CC1  remaining binding (binding, competition with immobilised ligand; 1 µM): 86%
